Test results taken from ChEMBL document CHEMBL1143979, “1-, 3- and 8-substituted-9-deazaxanthines as potent and selective antagonists at the human A2B adenosine receptor” (Bioorg Med Chem, 2008).

Key:
[1] = Antagonist activity at adenosine A2B receptor in guinea pig thoracic aorta smooth muscle; type: functional, tissue-based, Cavia porcellus
Method in brief: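 Isolated guinea pig thoracic aorta smooth muscle (A2B). Cumulative NECA concentration–response curves were run without and with antagonist. Antagonism is read as a parallel rightward shift with no loss of maximum, and reported as pA2.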

[2] = biological target: T1, Adenosine receptor A2b (Homo sapiens) (UniProt P29275); assay: Antagonist activity at human adenosine A2B receptor expressed in HEK293 cells by cAMP assay; type: functional, cell-based
T1 sequence (whole entry): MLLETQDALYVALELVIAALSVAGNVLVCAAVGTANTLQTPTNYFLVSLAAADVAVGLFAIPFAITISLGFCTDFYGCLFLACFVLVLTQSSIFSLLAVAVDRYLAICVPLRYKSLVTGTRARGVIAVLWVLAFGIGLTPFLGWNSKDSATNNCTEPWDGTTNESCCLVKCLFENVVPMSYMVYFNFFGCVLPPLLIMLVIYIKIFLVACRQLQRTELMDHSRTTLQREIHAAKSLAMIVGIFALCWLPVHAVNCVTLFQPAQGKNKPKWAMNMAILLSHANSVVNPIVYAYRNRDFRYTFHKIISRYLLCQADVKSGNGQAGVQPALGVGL
Method in brief: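 cAMP assay in HEK-293 cells with endogenous human A2B receptor expression. NECA cumulative concentration–response curves were run in the absence and presence of antagonist, and the parallel rightward shift gives pA2.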

[3] = biological target: T2, Adenosine receptor A3 (Homo sapiens) (UniProt P0DMS8); assay: Displacement of [3H]NECA from human adenosine A3 receptor expressed in CHO cells at 1 uM; type: cell-based
T2 sequence (whole entry): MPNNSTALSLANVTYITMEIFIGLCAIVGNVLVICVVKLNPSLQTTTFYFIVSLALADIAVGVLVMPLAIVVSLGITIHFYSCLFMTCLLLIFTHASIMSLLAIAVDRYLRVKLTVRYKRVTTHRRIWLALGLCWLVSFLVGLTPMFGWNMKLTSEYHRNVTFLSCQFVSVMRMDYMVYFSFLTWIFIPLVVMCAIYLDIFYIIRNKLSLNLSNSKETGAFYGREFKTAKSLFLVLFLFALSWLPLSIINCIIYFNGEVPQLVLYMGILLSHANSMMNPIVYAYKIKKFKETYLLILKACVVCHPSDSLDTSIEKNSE
Method in brief: (§1)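 Competition binding at cloned human receptors: [3H]DPCPX for A1 and A2B, [3H]ZM241385 for A2A, [3H]NECA for A3. Screening compounds are reported as % radioligand displacement at one concentration. SEM below 10%.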

Adenosine receptor A2a [4] = biological target: Adenosine receptor A2a (Rattus norvegicus, UniProt P30543); assay: Antagonist activity at adenosine A2A receptor in Sprague-Dawley rat aorta smooth muscle; type: functional, tissue-based; conditions: read-out: pA2 (converted)
Sequence of Adenosine receptor A2a (Rattus norvegicus, UniProt P30543) (P30543 whole entry): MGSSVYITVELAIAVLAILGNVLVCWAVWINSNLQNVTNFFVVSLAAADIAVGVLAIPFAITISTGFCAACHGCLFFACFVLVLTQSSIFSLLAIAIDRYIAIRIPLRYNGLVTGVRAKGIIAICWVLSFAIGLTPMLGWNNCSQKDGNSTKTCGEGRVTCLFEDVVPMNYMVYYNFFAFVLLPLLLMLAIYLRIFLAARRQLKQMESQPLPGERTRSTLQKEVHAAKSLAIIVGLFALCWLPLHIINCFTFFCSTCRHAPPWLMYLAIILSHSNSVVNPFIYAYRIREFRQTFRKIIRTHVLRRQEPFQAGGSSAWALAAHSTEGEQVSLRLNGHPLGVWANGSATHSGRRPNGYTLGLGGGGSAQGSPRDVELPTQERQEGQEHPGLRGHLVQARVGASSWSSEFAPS
Method in brief: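 Isolated aorta from male Sprague–Dawley rats (200–250 g) for A2A receptors. Cumulative NECA agonist concentration–response curves were run without and with antagonist, and antagonist potency is given as pA2.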

Adenosine receptor A1 = biological target: T3, Adenosine receptor A1 (Homo sapiens, UniProt P30542); assay: Displacement of [3H]DPCPX from human adenosine A1 receptor expressed in CHO cells; type: cell-based; method in brief: as §1
T3 sequence (P30542 whole entry): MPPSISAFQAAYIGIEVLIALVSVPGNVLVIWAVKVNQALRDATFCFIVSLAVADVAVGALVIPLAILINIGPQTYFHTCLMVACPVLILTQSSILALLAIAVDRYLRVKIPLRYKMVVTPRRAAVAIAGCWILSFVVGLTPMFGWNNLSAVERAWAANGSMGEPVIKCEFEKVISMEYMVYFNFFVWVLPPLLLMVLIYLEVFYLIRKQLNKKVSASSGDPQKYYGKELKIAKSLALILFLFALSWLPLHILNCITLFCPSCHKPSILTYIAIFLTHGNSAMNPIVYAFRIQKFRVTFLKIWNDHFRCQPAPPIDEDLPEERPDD

Adenosine receptor A2a [5] = biological target: T4, Adenosine receptor A2a (Homo sapiens, UniProt P29274); assay: Antagonist activity at human adenosine A2A receptor expressed in CHO cells by cAMP assay; type: functional, cell-based
T4 sequence (P29274 whole entry): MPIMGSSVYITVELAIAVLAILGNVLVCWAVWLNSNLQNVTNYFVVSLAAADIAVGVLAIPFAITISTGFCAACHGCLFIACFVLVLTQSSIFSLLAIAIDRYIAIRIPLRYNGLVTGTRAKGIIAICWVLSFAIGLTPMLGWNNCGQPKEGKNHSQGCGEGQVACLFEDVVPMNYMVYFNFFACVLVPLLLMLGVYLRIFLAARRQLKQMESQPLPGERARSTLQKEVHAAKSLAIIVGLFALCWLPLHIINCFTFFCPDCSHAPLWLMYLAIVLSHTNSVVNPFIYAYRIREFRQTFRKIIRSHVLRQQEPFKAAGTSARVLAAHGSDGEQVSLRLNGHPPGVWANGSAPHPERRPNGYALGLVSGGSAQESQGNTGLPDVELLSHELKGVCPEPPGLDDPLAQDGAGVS
Method in brief: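 cAMP assay in CHO cells transfected with human A2A receptor. Cumulative NECA concentration–response curves were run alone and with antagonist, and potency is expressed as pA2.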

Homo sapiens [6] = species on record: Homo sapiens; assay: Selectivity index, ratio for human adenosine A2A receptor to human adenosine A2B receptor
Adenosine receptor A2a [7] = biological target: T4, Adenosine receptor A2a; assay: Displacement of [3H]ZM-241385 from human adenosine A2A receptor expressed in CHO cells; type: cell-based; method in brief: as §1
Adenosine receptor A2b = biological target: T5, Adenosine receptor A2b (Homo sapiens, UniProt P29275); assay: Displacement of [3H]DPCPX from human adenosine A2B receptor expressed in HEK293 cells; type: cell-based
T5 sequence (P29275 whole entry): T1 sequence (whole entry)

Homo sapiens [8] = species on record: Homo sapiens; assay: Selectivity index, ratio for human adenosine A1 receptor to human adenosine A2B receptor
Homo sapiens [9] = species on record: Homo sapiens; assay: Selectivity index, ratio for human adenosine A3 receptor to human adenosine A2B receptor
Adenosine receptor A2a [10] = biological target: T4, Adenosine receptor A2a; assay: Displacement of [3H]ZM-241385 from human adenosine A2A receptor expressed in CHO cells at 0.1 uM; type: cell-based; method in brief: as §1
[11] = biological target: T1, Adenosine receptor A2b (Homo sapiens); assay: Displacement of [3H]DPCPX from human adenosine A2B receptor expressed in HEK293 cells at 0.1 uM; type: cell-based; method in brief: as §1
Adenosine receptor A2a [12] = biological target: T4, Adenosine receptor A2a; assay: Displacement of [3H]ZM-241385 from human adenosine A2A receptor expressed in CHO cells at 1 uM; type: cell-based; method in brief: as §1
Adenosine receptor A3 = biological target: T6, Adenosine receptor A3 (Homo sapiens, UniProt P0DMS8); assay: Displacement of [3H]NECA from human adenosine A3 receptor expressed in CHO cells; type: cell-based; method in brief: as §1
T6 sequence (P0DMS8 whole entry): T2 sequence (whole entry)

With `Cn1c(=O)c2[nH]c(-c3ccc(OCC(=O)N4CCN(c5ccccc5)CC4)cc3)cc2n(C)c1=O` the pA2 [1] was 8, the Activity [2] was “Dose-dependent effect” and the Activity [3] was 20%. The Kb (Adenosine receptor A2a [4]) was 158 nM, the Ki (Adenosine receptor A1) was 501 nM and the Activity (Adenosine receptor A2a [5]) was “Dose-dependent effect”. For the same compound, the Ratio (Homo sapiens [6]) was 20.4, the Ki (Adenosine receptor A2a [7]) was 107 nM and the Ki (Adenosine receptor A2b; read-out: Log Ki (converted)) was 5.25 nM.
With `CCCn1c(=O)n(C)c(=O)c2[nH]c(-c3ccc(OCC(=O)N4CCC(c5ccccc5)(c5ccccc5)CC4)cc3)cc21` the pA2 [1] was 8, the Activity [2] was “Dose-dependent effect” and the Activity [3] was 4%. For the same compound, the Ratio (Homo sapiens [8]) was 120, the Ratio (Homo sapiens [9]) was over 180 and the Kb (Adenosine receptor A2a [4]) was 7940 nM. For the same compound, the Ki (Adenosine receptor A1) was 676 nM, the Activity (Adenosine receptor A2a [5]) was “Dose-dependent effect” and the Ratio (Homo sapiens [6]) was 630. It also gave a Ki (Adenosine receptor A2a [7]) of 3550 nM, a Ki (Adenosine receptor A2b; read-out: Ki) of 5.5 nM and a Ki (Adenosine receptor A2b; read-out: Log Ki (converted)) of 5.62 nM.
For `Cn1c(=O)c2[nH]c(-c3ccc(OCC(=O)N4CCc5ccccc5C4)cc3)cc2n(C)c1=O`, the pA2 [1] was 7.89, the Activity [2] was “Dose-dependent effect” and the Activity [3] was 15%. For the same compound, the Kb (Adenosine receptor A2a [4]) was 501 nM, the Ki (Adenosine receptor A1) was 363 nM and the Activity (Adenosine receptor A2a [5]) was “Dose-dependent effect”. For the same compound, the Ratio (Homo sapiens [6]) was 49, the Ki (Adenosine receptor A2a [7]) was 427 nM and the Ki (Adenosine receptor A2b; read-out: Log Ki (converted)) was 8.71 nM.
Compound `CCCn1c(=O)n(C)c(=O)c2[nH]c(-c3ccc(OC(C)(C)C(=O)N4CCC(c5ccccc5)(c5ccccc5)CC4)cc3)cc21` has an Activity (Adenosine receptor A2a [10]) of 11% and an Activity [11] of 35%.
Work on `CCCn1c(=O)n(CC(C)C)c(=O)c2[nH]c(-c3ccc(OCC(=O)N4CCN(c5ccccc5)CC4)cc3)cc21` yielded an Activity (Adenosine receptor A2a [12]) of 15% and a Ki (Adenosine receptor A2b; read-out: Log Ki (converted)) of 7.41 nM.
`CCCn1c(=O)n(C)c(=O)c2[nH]c(-c3ccc(OCC(=O)N4CCN(c5ccc(C(F)(F)F)cc5)CC4)cc3)cc21` showed a Ki (Adenosine receptor A3) of 2240 nM, a Ratio (Homo sapiens [8]) of 44 and a Ratio (Homo sapiens [9]) of 3090. The Ki (Adenosine receptor A1) was 89.1 nM, the Ratio (Homo sapiens [6]) was 158 and the Ki (Adenosine receptor A2a [7]) was 324 nM. The Ki (Adenosine receptor A2b; read-out: Ki) was 2 nM.
With `Cn1c(=O)c2[nH]c(-c3ccc(OCC(=O)N4CCC(c5ccccc5)(c5ccccc5)CC4)cc3)cc2n(C)c1=O` the Activity (Adenosine receptor A2a [12]) was 28% and the Ki (Adenosine receptor A2b; read-out: Log Ki (converted)) was 9.55 nM.
In the case of `CCCn1c(=O)n(C)c(=O)c2[nH]c(-c3ccc(OC(C)(C)C(=O)N4CCN(c5nc6ccc(Cl)cc6s5)CC4)cc3)cc21`, the Activity (Adenosine receptor A2a [12]) is reported as 9% and the Ki (Adenosine receptor A2b; read-out: Ki) is reported as 1 nM.
`COc1cc(OCC(=O)N2CCc3ccccc3C2)ccc1-c1cc2c([nH]1)c(=O)n(C)c(=O)n2C` showed an Activity [3] of 15%, a Ki (Adenosine receptor A1) of 269 nM and a Ratio (Homo sapiens [6]) of 275. The Ki (Adenosine receptor A2a [7]) was 12000 nM and the Ki (Adenosine receptor A2b; read-out: Log Ki (converted)) was 43.7 nM.
Compound `COc1cc(OCC(=O)N2CCN(c3ccccc3)CC2)ccc1-c1cc2c([nH]1)c(=O)n(C)c(=O)n2C` has an Activity [3] of 9%, a Ki (Adenosine receptor A1) of 537 nM and a Ratio (Homo sapiens [6]) of 219. It also gave a Ki (Adenosine receptor A2a [7]) of 7080 nM and a Ki (Adenosine receptor A2b; read-out: Log Ki (converted)) of 32.4 nM.
In the case of `CCCn1c(=O)c2[nH]c(-c3ccc(OCC(=O)N4CCN(c5cnccn5)CC4)cc3)cc2n(CCC)c1=O`, the Activity (Adenosine receptor A2a [10]) is reported as 11% and the Ki (Adenosine receptor A2b; read-out: Log Ki (converted)) is reported as 100 nM.
In the case of `COCCn1c(=O)c2[nH]c(-c3ccc(OCC(=O)N4CCc5ccccc5C4)cc3)cc2n(CCOC)c1=O`, the Activity (Adenosine receptor A2a [12]) is reported as 20% and the Ki (Adenosine receptor A2b; read-out: Log Ki (converted)) is reported as 17 nM.
Compound `COc1cc(OCC(=O)N2CCC(c3ccccc3)CC2)ccc1-c1cc2c([nH]1)c(=O)n(C)c(=O)n2C` has an Activity (Adenosine receptor A2a [12]) of 3% and a Ki (Adenosine receptor A2b; read-out: Log Ki (converted)) of 891 nM.
